Measured values from article PMC8919593 (Journal of neuroscience research, 2021).

What was measured:
primary mouse microglia [1] = assay: Flow cytometric assay of microglial viability; assay type: cell-based; conditions: 1 μM inhibitor, with or without 1 ng/ml IFNγ, 24 hr; Figure S2
primary mouse microglia [2] = assay: qRT-PCR of homeostatic and DAM genes in primary microglia; assay type: cell-based; conditions: dose ranges between 4 and 50 nM, IFNγ-stimulated conditions; Figure S6
In short: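 Mouse brain microglia were purified by CD11b+ MACS selection, plated on poly-L-lysine and cultured at 37°C. After 24 hr, half the medium was replaced and the ERK1/2 inhibitor added. Cells were preincubated 1 hr, then stimulated with 1 ng/ml IFNγ for 24 hr, matching the NanoString culture conditions. RNA was isolated and checked for concentration and purity by spectrophotometry before qRT-PCR.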

primary mouse microglia [3] = assay: Microglia-neuron coculture assay of neuronal phagocytosis; assay type: cell-based; conditions: 1 μM inhibitor, without IFNγ treatment; 24 hr coculture; Figure 5e
ERK1 = conditions: read-out: IC50 for ERK1; ref Morris et al., 2013; cited from earlier work
ERK2 = conditions: read-out: IC50 for ERK2; ref Morris et al., 2013; cited from earlier work

O=C(Nc1ccc2[nH]nc(-c3ccncc3)c2c1)[C@@H]1CCN(CC(=O)N2CCN(c3ccc(-c4ncccn4)cc3)CC2)C1 [SCH772984]
cell health and viability of microglia (primary mouse microglia [1]): minimally impacted cell health and viability
gene expression of Ptgs2 (pro-inflammatory DAM gene) (primary mouse microglia [2]): inhibited gene expression of Ptgs2
microglial phagocytosis of N2a cells (primary mouse microglia [3]): significantly reduced microglial phagocytosis of N2a cells
IC50 (ERK1): 4 nM
IC50 (ERK2): 1 nM
